Source: ChEMBL document CHEMBL1138424, “Solid phase-assisted synthesis and screening of a small library of N-(4-hydroxyphenyl)retinamide (4-HPR) analogs” (2007)
The source made the active and inactive calls. No cut-off for these calls is given here.

tested on: MCF7; assay: Growth inhibition of human MCF7 cells at 10 uM after 48 hrs by fluorescein diacetate cell viability assay relative to 4-HPR; assay type: functional
Outline: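 MCF-7 human breast cancer cells received a single dose at a final 10−5M, with vehicle at 0.2% ethanol. Live cells were counted 48 hrs later by fluorescein diacetate viability assay. Activity was scored on a +/++/+++ scale against 4-HPR.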

| Structure (SMILES) | Activity |
| --- | --- |
| CC1=C(/C=C/C(C)=C/C=C/C(C)=C/C(=O)Nc2ccc(N)cc2)C(C)(C)CCC1 | >=50% |
| CC1=C(/C=C/C(C)=C/C=C/C(C)=C/C(=O)Nc2ccc(C)cc2O)C(C)(C)CCC1 | >=50% |
| CC1=C(/C=C/C(C)=C/C=C/C(C)=C/C(=O)Nc2cc(Cl)ccc2O)C(C)(C)CCC1 | >=50% |
| COC(=O)c1ccc(NC(=O)/C=C(C)/C=C/C=C(C)/C=C/C2=C(C)CCCC2(C)C)c(O)c1 | >=25% |
| CC1=C(/C=C/C(C)=C/C=C/C(C)=C/C(=O)N(C)c2ccc(O)cc2)C(C)(C)CCC1 | >=25% |
| CC1=C(/C=C/C(C)=C/C=C/C(C)=C/C(=O)Nc2ccc(Cl)c(Cl)c2)C(C)(C)CCC1 | >=25% |
| CC1=C(/C=C/C(C)=C/C=C/C(C)=C/C(=O)Nc2ccc([N+](=O)[O-])cc2O)C(C)(C)CCC1 | >=100% |
| CC1=C(/C=C/C(C)=C/C=C/C(C)=C/C(=O)Nc2ccccc2C(=O)O)C(C)(C)CCC1 | >=25% |
| CC1=C(/C=C/C(C)=C/C=C/C(C)=C/C(=O)Nc2cccc(CO)c2)C(C)(C)CCC1 | >=25% |
| CC1=C(/C=C/C(C)=C/C=C/C(C)=C/C(=O)Nc2ccccc2)C(C)(C)CCC1 | >=25% |
| CC1=C(/C=C/C(C)=C/C=C/C(C)=C/C(=O)Nc2ccc(C)c(O)c2)C(C)(C)CCC1 | >=100% |
| CC1=C(/C=C/C(C)=C/C=C/C(C)=C/C(=O)Nc2ccc(O)c(Cl)c2)C(C)(C)CCC1 | >=50% |
| CC1=C(/C=C/C(C)=C/C=C/C(C)=C/C(=O)Nc2ccc(Cl)cc2)C(C)(C)CCC1 | >=25% |
| COC(=O)c1cc(NC(=O)/C=C(C)/C=C/C=C(C)/C=C/C2=C(C)CCCC2(C)C)ccc1O | >=25% |
| COc1ccc(NC(=O)/C=C(C)/C=C/C=C(C)/C=C/C2=C(C)CCCC2(C)C)cc1 | >=25% |
| CC1=C(/C=C/C(C)=C/C=C/C(C)=C/C(=O)Nc2cc([N+](=O)[O-])ccc2O)C(C)(C)CCC1 | >=25% |
| CC1=C(/C=C/C(C)=C/C=C/C(C)=C/C(=O)Nc2ccc(O)cc2)C(C)(C)CCC1 [FENRETINIDE] | >=100% |

tested on: MCF7; assay: Induction of apoptosis in human MCF7 cells at 10 uM after 48 hrs by TUNEL assay relative to 4-HPR; assay type: functional, cell-based
Outline: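 MCF-7 cells received a single dose at 10−5M, with vehicle as control. After 48 hr the % of TUNEL-labeled cells was scored. Values are means (+SEM) of three independent cell culture experiments, compared with standard 4-HPR.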

| Structure (SMILES) | Activity |
| --- | --- |
| COC(=O)c1ccc(NC(=O)/C=C(C)/C=C/C=C(C)/C=C/C2=C(C)CCCC2(C)C)c(O)c1 | Active |
| CC1=C(/C=C/C(C)=C/C=C/C(C)=C/C(=O)Nc2ccc([N+](=O)[O-])cc2O)C(C)(C)CCC1 | Active |
| CC1=C(/C=C/C(C)=C/C=C/C(C)=C/C(=O)Nc2ccc(C)c(O)c2)C(C)(C)CCC1 | Active |
